In ChEMBL document CHEMBL1155054, “Synthesis, biological evaluation and molecular modelling of N-heterocyclic dipeptide aldehydes as selective calpain inhibitors” (Bioorg Med Chem, 2008):
Active and inactive are the calls of the source. No cut-off for these calls is given here. Residues, ends and D or L forms follow the SMILES beside them. *: point of attachment. Cbz = O=C(OCc1ccccc1)*

Key:
[1] = Inhibition of ovine CAPN1; set-up: species or system Ovis aries
Summary of the method: (§1)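 o-CAPN1 or o-CAPN2 partially purified from sheep lung by hydrophobic and ion-exchange chromatography, diluted in 20 mM MOPS, 2 mM EGTA, 2 mM EDTA, 0.5% β-mercaptoethanol pH 7.5. Substrate 0.0005% BODIPY-FL casein in 10 mM CaCl2; inhibitor in DMSO (2% total).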

[2] = Inhibition of ovine CAPN2; set-up: species or system Ovis aries; summary of the method: as §1
[3] = biological target: T1, Calpain-1 catalytic subunit (Sus scrofa, UniProt P35750)
T1 sequence (P35750 whole entry): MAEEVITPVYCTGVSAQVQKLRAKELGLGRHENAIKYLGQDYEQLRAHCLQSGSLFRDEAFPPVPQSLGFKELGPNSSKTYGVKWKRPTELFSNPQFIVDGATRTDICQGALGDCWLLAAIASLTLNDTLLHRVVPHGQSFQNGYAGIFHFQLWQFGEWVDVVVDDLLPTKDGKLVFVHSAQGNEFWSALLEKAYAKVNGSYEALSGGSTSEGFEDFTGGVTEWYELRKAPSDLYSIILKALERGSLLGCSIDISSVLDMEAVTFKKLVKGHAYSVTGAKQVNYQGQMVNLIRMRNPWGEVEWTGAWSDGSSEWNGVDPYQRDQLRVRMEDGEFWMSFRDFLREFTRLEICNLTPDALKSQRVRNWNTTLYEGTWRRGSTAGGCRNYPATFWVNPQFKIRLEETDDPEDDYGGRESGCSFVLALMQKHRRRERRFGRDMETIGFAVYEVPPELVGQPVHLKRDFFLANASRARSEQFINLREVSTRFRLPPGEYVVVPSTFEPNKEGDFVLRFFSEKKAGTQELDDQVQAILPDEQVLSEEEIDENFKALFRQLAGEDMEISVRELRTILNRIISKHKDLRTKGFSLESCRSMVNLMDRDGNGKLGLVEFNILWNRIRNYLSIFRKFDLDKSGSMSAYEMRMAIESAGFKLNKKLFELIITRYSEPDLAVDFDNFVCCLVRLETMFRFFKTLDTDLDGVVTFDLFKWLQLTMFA

[4] = biological target: T2, Calpain-2 catalytic subunit (Sus scrofa, UniProt P43367); assay: Inhibition of pig CAPN2
T2 sequence (P43367 whole entry): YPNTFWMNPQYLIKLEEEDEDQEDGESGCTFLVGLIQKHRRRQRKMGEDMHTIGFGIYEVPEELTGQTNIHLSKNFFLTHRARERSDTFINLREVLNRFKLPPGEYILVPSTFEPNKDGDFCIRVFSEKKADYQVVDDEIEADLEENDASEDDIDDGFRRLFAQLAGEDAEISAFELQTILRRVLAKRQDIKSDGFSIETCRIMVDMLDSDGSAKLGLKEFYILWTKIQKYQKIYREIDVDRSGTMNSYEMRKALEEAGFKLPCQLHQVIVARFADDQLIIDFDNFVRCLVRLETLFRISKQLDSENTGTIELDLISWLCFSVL

Lens of camera-type eye = assay: Protection against calcium-induced cataract in ovine lens assessed as reduction in loss of transparency at 10 uM after 44 hrs relative to control; type: functional, tissue-based; settings: Ovis aries
[5] = biological target: T3, Calpain-2 catalytic subunit (Homo sapiens, UniProt P17655); assay: Inhibition of human CAPN2
T3 sequence (P17655 whole entry): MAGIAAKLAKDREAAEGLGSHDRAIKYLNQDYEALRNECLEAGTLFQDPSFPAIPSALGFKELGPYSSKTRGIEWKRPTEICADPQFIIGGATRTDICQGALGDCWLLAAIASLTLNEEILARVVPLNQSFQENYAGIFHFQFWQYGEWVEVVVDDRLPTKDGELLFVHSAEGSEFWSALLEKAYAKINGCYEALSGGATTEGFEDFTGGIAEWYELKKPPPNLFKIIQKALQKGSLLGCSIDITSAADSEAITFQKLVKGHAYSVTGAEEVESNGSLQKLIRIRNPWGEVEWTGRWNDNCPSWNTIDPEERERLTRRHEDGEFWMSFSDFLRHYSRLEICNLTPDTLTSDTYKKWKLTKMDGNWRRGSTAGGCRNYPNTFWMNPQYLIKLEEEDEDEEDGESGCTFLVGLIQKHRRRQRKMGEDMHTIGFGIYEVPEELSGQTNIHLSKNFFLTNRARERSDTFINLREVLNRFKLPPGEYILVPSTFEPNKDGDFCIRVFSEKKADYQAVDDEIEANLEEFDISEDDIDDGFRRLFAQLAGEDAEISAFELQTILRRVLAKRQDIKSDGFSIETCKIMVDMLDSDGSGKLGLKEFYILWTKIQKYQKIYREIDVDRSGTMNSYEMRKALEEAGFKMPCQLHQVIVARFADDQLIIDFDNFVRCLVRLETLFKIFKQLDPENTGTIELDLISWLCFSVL

SMILES | IC50 [1] | IC50 [2] | other results
COC(=O)c1ccc(C(=O)N[C@H](C(=O)N[C@H](C=O)CC(C)C)C(C)C)[nH]1 | 290 nM | 140 nM | –
Cc1ccc(C(=O)N[C@H](C(=O)N[C@H](C=O)CC(C)C)C(C)C)[nH]1 | 340 nM | 110 nM | –
CC(C)C[C@@H](C=O)NC(=O)[C@@H](NC(=O)c1ccco1)C(C)C | 790 nM | 135 nM | –
CC(C)C[C@@H](C=O)NC(=O)[C@@H](NC(=O)c1ccc(C=O)n1C)C(C)C | 150 nM | 150 nM | –
CC(C)C[C@@H](C=O)NC(=O)[C@@H](NC(=O)c1ccc(C=O)s1)C(C)C | 440 nM | 85 nM | –
CC(C)C[C@@H](C=O)NC(=O)[C@@H](NS(=O)(=O)c1ccc(F)cc1)C(C)C | – | – | IC50 [3]: 7.5 nM; IC50 [4]: 78 nM
CC(C)C[C@@H](C=O)NC(=O)[C@@H](NC(=O)c1ccc(C=O)[nH]1)C(C)C | 290 nM | 25 nM | Activity (Lens of camera-type eye): Active
CC(C)C[C@@H](C=O)NC(=O)[C@@H](NC(=O)c1cc(C=O)c[nH]1)C(C)C | 530 nM | 100 nM | –
CC(C)[C@H](NC(=O)OCc1ccccc1)C(=O)N[C@H](C=O)Cc1ccccc1 (Cbz-Val-Phe-aldehyde) | – | – | IC50 [5]: 350 nM
CC(C)C[C@@H](C=O)NC(=O)[C@@H](NC(=O)c1cccs1)C(C)C | 680 nM | 100 nM | –
CC(C)C[C@@H](C=O)NC(=O)[C@@H](NC(=O)c1ccc[nH]1)C(C)C | 650 nM | 315 nM | –
CC(C)C[C@@H](C=O)NC(=O)[C@@H](NC(=O)c1ccc(C=O)o1)C(C)C | 960 nM | 100 nM | –
